Consider 2 compounds from article PMC8742638 (Clinical and Translational Science, 2021).

The format of data set [1] is in vivo, human. The conditions noted are these: for Tmax: healthy female subjects, median (range); for bioavailability: oral. Put shortly:
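Healthy female volunteers fasted about 10 h, then took a 100 mg oral tablet. A 13C-labeled microdose (15 µg/ml target, PEG-400 solution diluted in saline, filtered) was infused i.v. 4 h later. Plasma was sampled predose and 1–72 h post-oral, and 5–30 min post-i.v. Concentrations were measured by LC-MS/MS against a 0.0300–15.0 ng/ml calibration (1/x² weighting). Noncompartmental analysis used the actual i.v. dose, assayed from the unflushed infusion line.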

Data set [2] can be described thus: Stability and adsorption of the venetoclax microdose solution. The data set is classed as physicochemical. The conditions noted are these: during formulation and process development.
The conditions of data set [3]: cited from earlier work.
For another data set, the system named is CYP3A4 enzyme. The following applies: cited from earlier work.
Where [4] appears, read: 100 mg venetoclax oral tablet, fasting, N = 12, mean (%CV).
The mark [5] stands for this setting: female, human, plasma, po, 100 mg.
Where [6] appears, read: 100 µg 13C-venetoclax solution for IV infusion, N = 11, mean (%CV).
Setting [7] is: 100 µg 13C-venetoclax solution for IV infusion, actual dose, N = 11, mean (%CV).

Read-outs that look alike come from different tables or passages of the source.

`CC1(C)CCC(CN2CCN(c3ccc(C(=O)NS(=O)(=O)c4ccc(NCC5CCOCC5)c([N+](=O)[O-])c4)c(Oc4cnc5[nH]ccc5c4)c3)CC2)=C(c2ccc(Cl)cc2)C1` [venetoclax]: in data set [1] (setting [4]), the AUCinf/dose was 19.3 (45%) (ng·h/ml)/mg and the Cmax/dose is recorded as 1.49 (47%) (ng/ml)/mg. Also, in data set [1] (100 mg venetoclax oral tablet, fasting, N = 12), the Tmax is 4.2 (4.0–6.0) h. Besides, the half-life (usually how long it takes for the measured level to halve) in data set [1] (female, human, plasma, iv, 100 µg, t 1/2, 100 µg 13C-venetoclax solution for IV infusion, N = 11, harmonic mean (pseudo %CV)) is about 840 min. The bioavailability (commonly dose-corrected exposure relative to a reference, in per cent) in data set [1] (female, human, plasma, 100 mg) worked out at 5.4%. Moreover, in data set [1] (setting [5]), the total exposure AUC(0-inf) (in general, total exposure, with the tail of the curve extrapolated) came out at 1930 ng·h/mL; the AUC(0-t) (as a rule, exposure summed from dosing to a finite time, without extrapolation to infinity) came out at 1850 ng·h/mL; the Cmax was found to be 149 ng/mL. Further, the Tmax in data set [1] (female, human, plasma, po, 100 mg, Tmax, 100 mg venetoclax oral tablet, fasting, N = 12) is about 4 h. The half-life in data set [1] (female, human, plasma, po, 100 mg, t 1/2, 100 mg venetoclax oral tablet, fasting, N = 12, harmonic mean (pseudo %CV)) was about 840 min. The “fraction metabolized by the liver in a single pass” value in data set [1] (from hepatic extraction ratio) came to 6%. Further, the bioavailability in data set [1] (human, plasma) was in the range of 18 to 28%. In addition, in data set [2], the “adsorptive losses on the infusion line” value was in the range of 1 to 2 µg/mL. In data set [3], the pharmacokinetic linearity entry was “linear between 150 and 800 mg dose”; the terminal half-life is 16 h; the “time to reach Cmax after dosing” value was 6 to 8 h. The metabolism result in the data set on CYP3A4 enzyme is on record as “predominantly metabolized by the CYP3A4 enzyme”.
As to [^13C7]‐venetoclax [^13C‐venetoclax], the “t 1/2” value in data set [1] (100 µg 13C-venetoclax solution for IV infusion, N = 11, harmonic mean (pseudo %CV)) is 14.4 (5.5) h. Besides, in data set [1] (setting [6]), the AUCinf is recorded as 0.036 (39%) µg·h/ml, the AUCt is recorded as 0.034 (37%) µg·h/ml and the Cmax was 0.019 (19%) µg/ml. In addition, in data set [1] (setting [7]), the AUCinf/dose was 324 (37%) (ng·h/ml)/mg, the AUCt/dose is on record as 310 (36%) (ng·h/ml)/mg and the Cmax/dose was 176 (16%) (ng/ml)/mg.
